Test results: ChEMBL document CHEMBL5649170, “Sustained microglial depletion with CSF1R inhibitor impairs parenchymal plaque development in an Alzheimer's disease model” (Nat Commun, 2019)
Activity calls are given as the source filed them. No cut-off for these calls is given here.

Columns and labels:
[1] = target: Testis-specific serine/threonine-protein kinase 2 (Homo sapiens, UniProt Q96PF2); experiment: Inhibition of STK22B (unknown origin)
[2] = target: Mitogen-activated protein kinase 3 (Homo sapiens, UniProt P27361); experiment: Inhibition of MAPK3 (unknown origin)
[3] = target: Tyrosine-protein kinase BTK (Homo sapiens, UniProt Q06187); experiment: Inhibition of BTK (unknown origin)
[4] = target: Tyrosine-protein kinase HCK (Homo sapiens, UniProt P08631); experiment: Inhibition of HCK (unknown origin)
[5] = Clearance in mouse at 1.92 mg/kg, iv administered as single dose; format: ADME, organism-based; settings: in vivo
[6] = Effect on Cst7 gene expression in 5XFAD mouse cortex at 1200 ppm administered as rodent chow starting from 1.5 months and measured after 7 months by RNA-Seq analysis (reference value: 9.853 to 27.586 RPKM); format: functional; settings: route po, time 5.5 months, 4015 h
[7] = Effect on Itgax gene expression in wild type mouse hippocampus at 1200 ppm administered as rodent chow starting from 1.5 months and measured after 7 months by RNA-Seq analysis (reference value: 0.057 to 0.109 RPKM); format: functional; settings: route po, time 5.5 months, 4015 h
[8] = target: Serine/threonine-protein kinase Nek6 (Homo sapiens, UniProt Q9HC98); experiment: Inhibition of NEK6 (unknown origin)
[9] = target: Inhibitor of nuclear factor kappa-B kinase subunit epsilon (Homo sapiens, UniProt Q14164); experiment: Inhibition of IKBKE (unknown origin)
[10] = target: Dual specificity tyrosine-phosphorylation-regulated kinase 4 (Homo sapiens, UniProt Q9NR20); experiment: Inhibition of DYRK4 (unknown origin)
Mus musculus [11] = experiment: Effect on APP processing pathway in wildtype mouse assessed as C99 protein signal intensity in cortex at 1200 ppm administered as rodent starting from 1.5 months and measured after 7 months (reference value: 8.282 to 87.456 %); format: functional; settings: route po, time 5.5 months, 4015 h
[12] = target: Serine/threonine-protein kinase pim-1 (Homo sapiens, UniProt P11309); experiment: Inhibition of PIM1 (unknown origin)
Mus musculus [13] = experiment: Antialzheimer activity in 5XFAD mouse assessed as average plaque volume in thalamus at 1200 ppm administered as rodent chow starting from 1.5 months and measured after 7 months by Thio-S staining based confocal microscopic analysis (reference value: 2442.562 to 3332.739 microm3); format: functional; settings: route po, time 5.5 months, 4015 h
Mus musculus [14] = experiment: Antialzheimer activity in 5XFAD mouse assessed as proportion of time spent freezing at 1200 ppm administered as rodent chow for 10 to 24 weeks by […] (reference value: 0.00 to 0.43); format: functional; settings: route po, time 10-24 weeks
[15] = Effect on Clec7a gene expression in 5XFAD mouse hippocampus at 1200 ppm administered as rodent chow starting from 1.5 months and measured after 7 months by RNA-Seq analysis (reference value: 4.246 to 7.511 RPKM); format: functional; settings: route po, time 5.5 months, 4015 h
How it was run: (§1)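 WT and 5xFAD mice were treated with 1200 ppm PLX5622 chow or control chow from 1.5 to 7 months of age. Brains were microdissected into cortex, hippocampus and thalamus, and RNA was extracted from tissue powder. Whole-transcriptome RNA-Seq libraries were sequenced, with n = 4 per group per region (48 samples).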

Mus musculus [16] = experiment: Prevention of Cx3cr1 gene upregulation in 5XFAD mouse hippocampus at 1200 ppm administered as rodent chow starting from 1.5 months and measured after 7 months by Nanostring analysis; format: functional, tissue-based; settings: route po, time 5.5 months
[17] = Prevention of Chrm3 gene downregulation in 5XFAD mouse hippocampus assessed as percent change in Reads Per kilo base per Million mapped reads at 1200 ppm administered as rodent chow starting from 1.5 months and measured after 7 months by RNA-Seq analysis (reference value: 46.176 to 86.158 %); format: functional; settings: route po, time 5.5 months, 4015 h
[18] = target: Dual specificity protein kinase CLK2 (Homo sapiens, UniProt P49760); experiment: Inhibition of CLK2 (unknown origin)
Ephrin type-B receptor 3 = Ephrin type-B receptor 3 (Homo sapiens, UniProt P54753); experiment: Inhibition of EPHB3 (unknown origin)
Mus musculus [19] = experiment: Effect on APP processing pathway in 5XFAD mouse assessed as C-terminal PS1 protein signal intensity in cortex at 1200 ppm administered as rodent starting from 1.5 months and measured after 7 months (reference value: 42.868 to 145.444 %); format: functional; settings: route po, time 5.5 months, 4015 h
[20] = Effect on C1qa gene expression in 5XFAD mouse hippocampus at 1200 ppm administered as rodent chow starting from 1.5 months and measured after 7 months by RNA-Seq analysis (reference value: 61.868 to 70.581 RPKM); format: functional; settings: route po, time 5.5 months, 4015 h; how it was run: as §1
Mus musculus [21] = experiment: Antialzheimer activity in 5XFAD mouse assessed as amyloidbeta40 level in detergent soluble cortex fraction measured per microgram protein at 1200 ppm administered as rodent chow starting from 1.5 months and measured after 4 months by ELISA (reference value: 0 to 0.089 pg); format: functional; settings: route po, time 2.5 months, 1825 h
How it was run: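 PLX5622 at 1200 ppm in chow given to 5xFAD mice from 1.5 months to 4 or 7 months of age; cortex and thalamus homogenized in TPER (detergent-soluble), pellets re-homogenized in 70% formic acid and spun 100,000 g, 1 h, 4 °C (insoluble); protein by Bradford/Lowry; Aβ species measured by Meso Scale electrochemiluminescence immunoassay, normalized to protein; n = 7–8 per group at 7 months.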

[22] = Effect on Csf1r RPKM gene expression in 5XFAD mouse cortex at 1200 ppm administered as rodent chow starting from 1.5 months and measured after 7 months by RNA-Seq analysis (reference value: 26.750 to 37.128 RPKM); format: functional; settings: route po, time 5.5 months, 4015 h
[23] = target: Calcium/calmodulin-dependent protein kinase type 1D (Homo sapiens, UniProt Q8IU85); experiment: Inhibition of CAMK1D (unknown origin)
Mus musculus [24] = experiment: Antialzheimer activity in 5XFAD mouse assessed as ApoE immunoreactivity by measuring ApoE intensity of plaque core in cortex at 1200 ppm administered as rodent chow starting from 1.5 months and measured after 7 months by immunolabeling based confocal microscopic analysis (reference value: 13.88 to 87.23 a.u.); format: functional; settings: route po, time 5.5 months, 4015 h
[25] = target: Death-associated protein kinase 1 (Homo sapiens, UniProt P53355); experiment: Inhibition of DAPK1 (unknown origin)
[26] = target: AMP-activated protein kinase (AMPK) alpha-1/beta-1/gamma-1 (Homo sapiens, UniProt P54619+Q13131+Q9Y478); experiment: Inhibition of AMPK_A1/B1/G1 (unknown origin); format: protein-complex assay
[27] = Effect on Rtn4r gene expression in wildtype mouse hippocampus assessed as percent change in Reads Per kilo base per Million mapped reads at 1200 ppm administered as rodent chow starting from 1.5 months and measured after 7 months by RNA-Seq analysis (reference value: 88.030 to 132.504 %); format: functional; settings: route po, time 5.5 months, 4015 h
[28] = target: Epidermal growth factor receptor (Homo sapiens, UniProt P00533); experiment: Inhibition of EGFR (unknown origin)
[29] = target: Ribosomal protein S6 kinase alpha-6 (Homo sapiens, UniProt Q9UK32); experiment: Inhibition of RPS6KA6 (unknown origin)
[30] = target: Platelet-derived growth factor receptor alpha (Homo sapiens, UniProt P16234); experiment: Inhibition of PDGFRA (unknown origin)
[31] = Effect on Spi1 gene expression in wild type mouse hippocampus at 1200 ppm administered as rodent chow starting from 1.5 months and measured after 7 months by RNA-Seq analysis (reference value: 1.111 to 1.682 RPKM); format: functional; settings: route po, time 5.5 months, 4015 h

Chain of Epidermal growth factor receptor (P00533 whole entry): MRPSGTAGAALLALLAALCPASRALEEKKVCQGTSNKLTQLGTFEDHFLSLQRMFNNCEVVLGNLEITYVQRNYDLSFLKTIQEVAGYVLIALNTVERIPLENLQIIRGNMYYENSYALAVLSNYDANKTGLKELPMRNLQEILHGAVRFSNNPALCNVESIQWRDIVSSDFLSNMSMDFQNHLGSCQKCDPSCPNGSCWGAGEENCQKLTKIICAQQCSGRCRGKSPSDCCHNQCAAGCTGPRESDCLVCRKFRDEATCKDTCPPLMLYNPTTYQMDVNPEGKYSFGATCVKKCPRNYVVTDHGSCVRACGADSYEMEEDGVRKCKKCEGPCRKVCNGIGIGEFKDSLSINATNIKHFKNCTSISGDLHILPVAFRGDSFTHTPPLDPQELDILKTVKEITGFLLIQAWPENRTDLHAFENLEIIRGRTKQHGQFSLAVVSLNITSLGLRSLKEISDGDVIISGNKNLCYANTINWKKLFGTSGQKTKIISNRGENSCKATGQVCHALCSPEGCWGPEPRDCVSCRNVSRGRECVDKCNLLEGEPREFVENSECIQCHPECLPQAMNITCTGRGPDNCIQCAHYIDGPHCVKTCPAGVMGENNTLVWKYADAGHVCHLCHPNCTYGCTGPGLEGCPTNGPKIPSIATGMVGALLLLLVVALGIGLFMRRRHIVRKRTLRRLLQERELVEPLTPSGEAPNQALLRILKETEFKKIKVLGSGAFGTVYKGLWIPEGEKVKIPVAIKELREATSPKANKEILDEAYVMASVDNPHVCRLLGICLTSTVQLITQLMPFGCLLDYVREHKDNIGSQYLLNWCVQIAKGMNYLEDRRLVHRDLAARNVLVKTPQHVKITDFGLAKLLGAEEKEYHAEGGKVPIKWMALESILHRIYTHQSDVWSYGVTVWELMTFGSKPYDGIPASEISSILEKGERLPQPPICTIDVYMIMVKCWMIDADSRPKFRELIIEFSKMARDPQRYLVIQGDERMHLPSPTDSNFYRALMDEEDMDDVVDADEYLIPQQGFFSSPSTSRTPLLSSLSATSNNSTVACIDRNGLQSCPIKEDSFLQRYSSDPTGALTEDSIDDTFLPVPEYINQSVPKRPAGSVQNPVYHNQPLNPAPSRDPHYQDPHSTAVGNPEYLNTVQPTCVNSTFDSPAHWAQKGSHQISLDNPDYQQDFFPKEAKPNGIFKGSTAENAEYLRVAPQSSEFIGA
Chain of Serine/threonine-protein kinase Nek6 (Q9HC98 whole entry): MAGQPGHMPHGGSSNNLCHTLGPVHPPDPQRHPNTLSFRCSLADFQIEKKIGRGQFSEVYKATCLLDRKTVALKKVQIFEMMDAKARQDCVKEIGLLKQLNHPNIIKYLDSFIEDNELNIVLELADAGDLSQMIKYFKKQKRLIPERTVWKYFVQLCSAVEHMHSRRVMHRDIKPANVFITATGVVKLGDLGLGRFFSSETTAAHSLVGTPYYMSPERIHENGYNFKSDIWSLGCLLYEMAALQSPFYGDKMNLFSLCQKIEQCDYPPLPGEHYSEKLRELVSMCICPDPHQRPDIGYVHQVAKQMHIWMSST
Chain of Mitogen-activated protein kinase 3 (P27361 whole entry): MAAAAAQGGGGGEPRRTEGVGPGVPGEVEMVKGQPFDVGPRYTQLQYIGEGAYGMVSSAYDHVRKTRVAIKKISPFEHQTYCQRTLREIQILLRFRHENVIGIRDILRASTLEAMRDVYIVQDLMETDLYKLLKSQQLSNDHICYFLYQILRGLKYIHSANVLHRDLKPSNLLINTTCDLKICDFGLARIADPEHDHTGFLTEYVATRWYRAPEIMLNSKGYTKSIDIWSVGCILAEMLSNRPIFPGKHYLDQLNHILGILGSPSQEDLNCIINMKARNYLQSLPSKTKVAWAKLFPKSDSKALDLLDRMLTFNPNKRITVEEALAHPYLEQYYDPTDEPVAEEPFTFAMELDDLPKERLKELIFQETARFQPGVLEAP
Chain of Death-associated protein kinase 1 (P53355 whole entry): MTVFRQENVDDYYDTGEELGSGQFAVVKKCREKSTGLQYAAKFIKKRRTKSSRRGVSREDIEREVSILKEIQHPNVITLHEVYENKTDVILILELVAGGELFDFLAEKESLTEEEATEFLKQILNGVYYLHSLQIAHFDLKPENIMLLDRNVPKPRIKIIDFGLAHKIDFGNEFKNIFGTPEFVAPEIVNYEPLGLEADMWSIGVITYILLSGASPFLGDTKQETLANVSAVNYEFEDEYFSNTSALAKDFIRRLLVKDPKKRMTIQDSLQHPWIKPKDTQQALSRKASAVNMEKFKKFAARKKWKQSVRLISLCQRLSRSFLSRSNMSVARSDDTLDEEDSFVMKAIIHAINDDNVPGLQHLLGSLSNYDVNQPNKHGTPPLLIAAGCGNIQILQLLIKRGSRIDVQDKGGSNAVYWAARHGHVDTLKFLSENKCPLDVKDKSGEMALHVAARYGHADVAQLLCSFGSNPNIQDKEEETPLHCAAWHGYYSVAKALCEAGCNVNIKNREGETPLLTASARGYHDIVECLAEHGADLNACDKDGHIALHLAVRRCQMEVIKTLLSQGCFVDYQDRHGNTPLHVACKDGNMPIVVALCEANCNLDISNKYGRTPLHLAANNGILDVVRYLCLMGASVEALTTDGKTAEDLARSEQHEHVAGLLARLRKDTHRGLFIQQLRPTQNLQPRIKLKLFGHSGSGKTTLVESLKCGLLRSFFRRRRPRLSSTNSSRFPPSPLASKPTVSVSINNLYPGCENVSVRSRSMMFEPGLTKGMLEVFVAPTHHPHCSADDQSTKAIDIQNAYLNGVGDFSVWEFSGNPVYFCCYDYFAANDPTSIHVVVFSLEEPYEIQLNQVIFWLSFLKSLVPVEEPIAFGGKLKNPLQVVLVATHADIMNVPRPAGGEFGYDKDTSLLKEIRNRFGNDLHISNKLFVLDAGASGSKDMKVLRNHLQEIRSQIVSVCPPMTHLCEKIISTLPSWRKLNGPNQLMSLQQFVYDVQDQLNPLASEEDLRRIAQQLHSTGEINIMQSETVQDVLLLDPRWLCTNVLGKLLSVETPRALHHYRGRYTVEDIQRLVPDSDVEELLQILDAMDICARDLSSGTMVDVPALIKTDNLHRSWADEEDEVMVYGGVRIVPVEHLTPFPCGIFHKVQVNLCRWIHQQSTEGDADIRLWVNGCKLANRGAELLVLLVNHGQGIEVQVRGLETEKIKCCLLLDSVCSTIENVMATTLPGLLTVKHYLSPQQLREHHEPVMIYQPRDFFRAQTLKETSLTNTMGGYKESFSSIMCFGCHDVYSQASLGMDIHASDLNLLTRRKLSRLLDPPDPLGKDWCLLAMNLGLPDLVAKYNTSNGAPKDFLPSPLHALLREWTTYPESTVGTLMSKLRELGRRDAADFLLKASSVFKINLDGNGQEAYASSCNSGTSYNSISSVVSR
Chain of Tyrosine-protein kinase HCK (P08631 whole entry): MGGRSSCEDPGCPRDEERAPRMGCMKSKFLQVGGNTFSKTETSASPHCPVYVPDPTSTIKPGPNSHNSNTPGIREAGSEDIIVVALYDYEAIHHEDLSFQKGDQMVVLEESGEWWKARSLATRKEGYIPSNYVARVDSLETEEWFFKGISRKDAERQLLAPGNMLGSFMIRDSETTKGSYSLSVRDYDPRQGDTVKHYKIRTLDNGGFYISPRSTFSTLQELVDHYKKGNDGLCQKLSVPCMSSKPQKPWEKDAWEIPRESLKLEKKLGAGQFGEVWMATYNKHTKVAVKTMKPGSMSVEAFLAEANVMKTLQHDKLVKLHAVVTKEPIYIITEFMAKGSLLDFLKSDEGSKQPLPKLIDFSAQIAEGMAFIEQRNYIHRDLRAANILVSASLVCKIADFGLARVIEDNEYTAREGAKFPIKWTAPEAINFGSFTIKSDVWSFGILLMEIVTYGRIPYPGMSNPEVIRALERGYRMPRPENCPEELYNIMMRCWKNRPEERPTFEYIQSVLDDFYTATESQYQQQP
Chain of Tyrosine-protein kinase BTK (Q06187 whole entry): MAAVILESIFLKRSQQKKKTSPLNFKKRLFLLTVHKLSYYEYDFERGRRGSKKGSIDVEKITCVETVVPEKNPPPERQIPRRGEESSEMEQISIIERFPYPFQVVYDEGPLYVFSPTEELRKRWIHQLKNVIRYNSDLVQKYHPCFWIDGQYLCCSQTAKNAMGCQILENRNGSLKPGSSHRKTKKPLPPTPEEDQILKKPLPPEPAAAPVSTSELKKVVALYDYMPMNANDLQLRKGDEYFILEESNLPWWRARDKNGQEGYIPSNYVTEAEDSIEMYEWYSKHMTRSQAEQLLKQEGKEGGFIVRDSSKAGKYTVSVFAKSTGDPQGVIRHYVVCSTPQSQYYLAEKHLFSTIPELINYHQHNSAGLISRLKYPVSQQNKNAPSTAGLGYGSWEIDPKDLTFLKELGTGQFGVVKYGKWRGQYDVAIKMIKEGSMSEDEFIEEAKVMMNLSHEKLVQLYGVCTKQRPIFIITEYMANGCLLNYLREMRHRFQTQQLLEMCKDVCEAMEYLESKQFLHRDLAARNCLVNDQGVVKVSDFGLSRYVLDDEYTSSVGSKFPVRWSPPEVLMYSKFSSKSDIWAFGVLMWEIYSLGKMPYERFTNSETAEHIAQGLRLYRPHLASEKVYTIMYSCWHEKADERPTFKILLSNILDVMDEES
Chain of Serine/threonine-protein kinase pim-1 (P11309 whole entry): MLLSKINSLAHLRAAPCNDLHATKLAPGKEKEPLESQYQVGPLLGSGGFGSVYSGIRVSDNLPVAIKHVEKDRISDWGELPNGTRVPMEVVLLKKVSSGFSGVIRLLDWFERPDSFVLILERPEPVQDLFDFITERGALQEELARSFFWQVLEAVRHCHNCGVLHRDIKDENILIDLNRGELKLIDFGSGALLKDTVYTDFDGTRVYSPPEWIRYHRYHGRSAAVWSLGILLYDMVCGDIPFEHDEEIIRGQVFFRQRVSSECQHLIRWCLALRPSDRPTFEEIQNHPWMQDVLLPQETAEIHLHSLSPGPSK

## COc1ncc(F)cc1CNc1ccc(Cc2c[nH]c3ncc(C)cc23)c(F)n1 [PLX-5622]
[1]
  IC50: > 1 µM
[2]
  IC50: > 1 µM
[3]
  IC50: > 1 µM
[4]
  IC50: > 1 µM
[5]
  clearance: 0.126 L/h/kg
[6]
  Activity: 0.887 RPKM
[7]
  Activity: 0 RPKM
[8]
  IC50: > 1 µM
[9]
  IC50: > 1 µM
[10]
  IC50: > 1 µM
Mus musculus [11]
  Activity: 21.073%
[12]
  IC50: > 1 µM
Mus musculus [13]
  Activity: 1488.396 um3
Mus musculus [14]
  Activity: 0.07
[15]
  Activity: 0.239 RPKM
Mus musculus [16]
  Activity: Active
[17]
  Activity: 85.99%
[18]
  IC50: > 1 µM
Ephrin type-B receptor 3
  IC50: > 1 µM
Mus musculus [19]
  Activity: 12.015%
[20]
  Activity: 6.689 RPKM
Mus musculus [21]
  Activity: 0 pg
[22]
  Activity: 0.984 RPKM
[23]
  IC50: > 1 µM
Mus musculus [24]
  Flu intensity: 4.57 a.u.
[25]
  IC50: > 1 µM
[26]
  IC50: > 1 µM
[27]
  Activity: 89.887%
[28]
  IC50: > 1 µM
[29]
  IC50: > 1 µM
[30]
  IC50: > 1 µM
[31]
  Activity: 0.055 RPKM
